Measured values published in ChEMBL document CHEMBL3784974, “Design and Structural Characterization of Potent and Selective Inhibitors of Phosphatidylinositol 4 Kinase IIIβ” (J Med Chem, 2016).

What was measured:
[1] = molecular target: Phosphatidylinositol 4,5-bisphosphate 3-kinase catalytic subunit gamma isoform (Homo sapiens, UniProt P48736); experiment: Inhibition of histidine-tagged recombinant human full length PI3Kgamma expressed in insect cells preincubated for 15 mins followed by addition of cold ATP/gamma32P-ATP measured after 15 mins in presence of MgCl2
Phosphatidylinositol 4,5-bisphosphate 3-kinase catalytic subunit gamma isoform, sequence (P48736 whole entry, canonical isoform): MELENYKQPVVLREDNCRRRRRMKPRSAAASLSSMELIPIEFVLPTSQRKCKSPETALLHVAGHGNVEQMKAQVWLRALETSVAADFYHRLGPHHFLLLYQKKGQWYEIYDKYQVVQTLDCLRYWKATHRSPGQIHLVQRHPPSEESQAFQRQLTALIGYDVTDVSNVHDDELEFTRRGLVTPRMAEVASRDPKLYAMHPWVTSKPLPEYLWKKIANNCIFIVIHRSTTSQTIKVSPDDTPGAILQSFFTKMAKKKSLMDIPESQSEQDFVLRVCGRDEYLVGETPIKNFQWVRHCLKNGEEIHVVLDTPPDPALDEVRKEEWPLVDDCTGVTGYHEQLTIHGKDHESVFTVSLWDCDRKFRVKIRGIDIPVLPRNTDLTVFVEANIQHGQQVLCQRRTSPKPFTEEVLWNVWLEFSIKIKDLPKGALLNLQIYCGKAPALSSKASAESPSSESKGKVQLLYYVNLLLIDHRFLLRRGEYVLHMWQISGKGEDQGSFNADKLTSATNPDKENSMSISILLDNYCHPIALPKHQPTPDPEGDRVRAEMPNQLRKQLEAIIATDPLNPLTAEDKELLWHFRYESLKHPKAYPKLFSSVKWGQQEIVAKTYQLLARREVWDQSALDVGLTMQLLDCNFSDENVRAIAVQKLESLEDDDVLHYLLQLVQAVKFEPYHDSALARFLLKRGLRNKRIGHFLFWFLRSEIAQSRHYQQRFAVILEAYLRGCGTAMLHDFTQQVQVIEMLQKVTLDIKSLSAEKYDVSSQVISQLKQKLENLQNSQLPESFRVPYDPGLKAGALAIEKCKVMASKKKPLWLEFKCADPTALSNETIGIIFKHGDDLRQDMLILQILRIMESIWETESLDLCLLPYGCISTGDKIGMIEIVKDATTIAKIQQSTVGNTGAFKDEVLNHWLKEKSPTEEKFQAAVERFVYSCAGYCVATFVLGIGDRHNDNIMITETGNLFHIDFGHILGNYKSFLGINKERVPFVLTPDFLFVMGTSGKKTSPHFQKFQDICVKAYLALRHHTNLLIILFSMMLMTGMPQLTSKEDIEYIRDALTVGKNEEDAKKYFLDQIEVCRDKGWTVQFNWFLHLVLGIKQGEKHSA

[2] = molecular target: Phosphatidylinositol 4-kinase type 2-alpha (Homo sapiens) (UniProt Q9BTU6); experiment: Inhibition of flag-tagged recombinant PI4K2alpha (unknown origin) transfected in HEK293T cells upto 20 uM preincubated for 15 mins followed by addition of cold ATP/gamma32P-ATP measured after 25 mins; type: cell-based; settings: HEK-293T
Phosphatidylinositol 4-kinase type 2-alpha (Homo sapiens), sequence (Q9BTU6 whole entry): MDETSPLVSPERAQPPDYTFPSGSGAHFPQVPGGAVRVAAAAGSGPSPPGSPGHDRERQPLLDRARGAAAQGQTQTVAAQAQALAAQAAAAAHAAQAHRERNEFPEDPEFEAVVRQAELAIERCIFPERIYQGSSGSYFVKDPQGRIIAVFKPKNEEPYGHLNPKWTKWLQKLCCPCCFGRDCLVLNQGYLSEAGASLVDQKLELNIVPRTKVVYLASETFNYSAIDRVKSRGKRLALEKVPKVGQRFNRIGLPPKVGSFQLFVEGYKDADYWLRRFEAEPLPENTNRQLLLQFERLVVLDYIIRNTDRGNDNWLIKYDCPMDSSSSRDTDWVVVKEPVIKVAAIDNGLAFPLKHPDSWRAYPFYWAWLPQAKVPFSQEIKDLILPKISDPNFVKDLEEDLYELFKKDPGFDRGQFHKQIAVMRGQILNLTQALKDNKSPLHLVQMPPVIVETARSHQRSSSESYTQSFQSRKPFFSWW
Method in brief: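 Enzymes cloned from DNASU plasmids, FLAG-tagged, transfected into HEK293T and FLAG-immunoprecipitated, eluted with FLAG peptide. 15 min inhibitor preincubation, 25 min reaction in 20 mM Bis-Tris propane pH 7.5, 10 mM MgCl2, 0.075 mM Triton X-100, 0.5 mM EGTA, 1 mM DTT, 100 µM PI, 500 ng/µL BSA, 2% DMSO, 10 µM ATP, 2 uCi γ32P-ATP; phosphorimaging.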

[3] = molecular target: T1, Phosphatidylinositol 3-kinase C2 domain-containing subunit gamma (Homo sapiens, UniProt O75747); experiment: Inhibition of N-terminal GST-tagged recombinant human full length PI3KC2gamma expressed in baculovirus infected Sf21 insect cells preincubated for 15 mins followed by addition of cold ATP/gamma32P-ATP measured after 15 mins
T1 sequence (O75747 whole entry): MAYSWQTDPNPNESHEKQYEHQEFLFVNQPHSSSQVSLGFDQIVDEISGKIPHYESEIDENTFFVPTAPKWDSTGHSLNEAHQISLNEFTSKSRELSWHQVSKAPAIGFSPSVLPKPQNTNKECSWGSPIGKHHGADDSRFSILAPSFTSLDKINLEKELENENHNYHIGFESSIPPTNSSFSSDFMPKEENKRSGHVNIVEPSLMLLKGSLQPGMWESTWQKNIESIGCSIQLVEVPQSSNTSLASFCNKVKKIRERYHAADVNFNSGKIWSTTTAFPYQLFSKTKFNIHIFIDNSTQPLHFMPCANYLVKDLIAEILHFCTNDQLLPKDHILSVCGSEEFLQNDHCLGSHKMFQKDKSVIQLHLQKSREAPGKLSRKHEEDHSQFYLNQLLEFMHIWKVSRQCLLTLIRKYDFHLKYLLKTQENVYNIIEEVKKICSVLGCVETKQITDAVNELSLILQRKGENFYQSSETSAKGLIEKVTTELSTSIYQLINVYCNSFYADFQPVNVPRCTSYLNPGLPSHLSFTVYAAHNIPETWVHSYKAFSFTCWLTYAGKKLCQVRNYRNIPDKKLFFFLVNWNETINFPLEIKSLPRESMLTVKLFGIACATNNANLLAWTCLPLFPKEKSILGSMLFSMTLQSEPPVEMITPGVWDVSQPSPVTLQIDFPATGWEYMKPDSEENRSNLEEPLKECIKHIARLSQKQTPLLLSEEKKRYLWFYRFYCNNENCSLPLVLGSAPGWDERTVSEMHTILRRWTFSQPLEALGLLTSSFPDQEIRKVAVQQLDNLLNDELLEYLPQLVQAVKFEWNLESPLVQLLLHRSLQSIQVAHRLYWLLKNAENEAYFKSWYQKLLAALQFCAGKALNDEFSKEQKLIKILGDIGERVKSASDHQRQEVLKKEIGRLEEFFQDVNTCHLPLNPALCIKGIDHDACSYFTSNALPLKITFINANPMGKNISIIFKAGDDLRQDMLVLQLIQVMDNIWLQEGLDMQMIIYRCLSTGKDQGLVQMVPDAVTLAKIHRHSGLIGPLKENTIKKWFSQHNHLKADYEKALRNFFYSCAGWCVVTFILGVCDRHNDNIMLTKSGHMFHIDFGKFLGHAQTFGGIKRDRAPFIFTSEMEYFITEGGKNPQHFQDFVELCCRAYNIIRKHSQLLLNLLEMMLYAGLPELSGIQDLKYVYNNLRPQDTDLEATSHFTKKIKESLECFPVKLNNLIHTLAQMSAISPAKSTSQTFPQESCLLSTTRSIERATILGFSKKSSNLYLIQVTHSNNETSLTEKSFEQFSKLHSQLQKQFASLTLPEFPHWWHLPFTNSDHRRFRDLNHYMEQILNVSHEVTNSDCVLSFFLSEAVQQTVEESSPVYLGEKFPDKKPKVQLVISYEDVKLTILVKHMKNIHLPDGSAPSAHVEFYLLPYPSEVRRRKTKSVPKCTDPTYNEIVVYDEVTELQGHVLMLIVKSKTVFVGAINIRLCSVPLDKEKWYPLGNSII
Method in brief: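 1 nM PI3KC2γ, 15 min inhibitor preincubation, 15 min reaction. Final: 50 mM HEPES pH 7.5, 100 mM NaCl, 0.03% CHAPS, 10 mM MgCl2, 1 mM EGTA, 2 mM DTT, 100 µM PI (PI:DOPS:DOPC), 500 ng/µL BSA, 2% DMSO, 10 µM ATP, 2 uCi γ32P-ATP. Nitrocellulose capture, phosphorimaging.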

Hepatitis C virus = experiment: Antiviral activity against HCV genotype 2a J6/JFH1 infected in human Huh7.5 cells after 3 days by gaussia luciferase assay; type: functional, organism-based, Hepacivirus hominis; settings: subtype 2a J6/JFH1, Huh-7, 72 h
Method in brief: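 Huh7.5 cells stably infected with J6/JFH1-GLuc, kept in DMEM/10% FBS, glutamine, NEAA, pen/strep at 37 °C, 5% CO2. 10,000 cells/well; serially diluted compound added 1 h after plating; 3-day incubation. Replication read as Gaussia luciferase activity in supernatant; viability by Presto Blue.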

[4] = molecular target: Phosphatidylinositol 4,5-bisphosphate 3-kinase catalytic subunit alpha isoform (Homo sapiens, UniProt P42336); experiment: Inhibition of N-terminal histidine6-tagged recombinant human full length PI3Kalpha expressed in baculovirus infected Sf21 insect cells preincubated for 15 mins followed by addition of cold ATP/gamma32P-ATP measured after 15 mins
Phosphatidylinositol 4,5-bisphosphate 3-kinase catalytic subunit alpha isoform, sequence (P42336 whole entry, canonical isoform): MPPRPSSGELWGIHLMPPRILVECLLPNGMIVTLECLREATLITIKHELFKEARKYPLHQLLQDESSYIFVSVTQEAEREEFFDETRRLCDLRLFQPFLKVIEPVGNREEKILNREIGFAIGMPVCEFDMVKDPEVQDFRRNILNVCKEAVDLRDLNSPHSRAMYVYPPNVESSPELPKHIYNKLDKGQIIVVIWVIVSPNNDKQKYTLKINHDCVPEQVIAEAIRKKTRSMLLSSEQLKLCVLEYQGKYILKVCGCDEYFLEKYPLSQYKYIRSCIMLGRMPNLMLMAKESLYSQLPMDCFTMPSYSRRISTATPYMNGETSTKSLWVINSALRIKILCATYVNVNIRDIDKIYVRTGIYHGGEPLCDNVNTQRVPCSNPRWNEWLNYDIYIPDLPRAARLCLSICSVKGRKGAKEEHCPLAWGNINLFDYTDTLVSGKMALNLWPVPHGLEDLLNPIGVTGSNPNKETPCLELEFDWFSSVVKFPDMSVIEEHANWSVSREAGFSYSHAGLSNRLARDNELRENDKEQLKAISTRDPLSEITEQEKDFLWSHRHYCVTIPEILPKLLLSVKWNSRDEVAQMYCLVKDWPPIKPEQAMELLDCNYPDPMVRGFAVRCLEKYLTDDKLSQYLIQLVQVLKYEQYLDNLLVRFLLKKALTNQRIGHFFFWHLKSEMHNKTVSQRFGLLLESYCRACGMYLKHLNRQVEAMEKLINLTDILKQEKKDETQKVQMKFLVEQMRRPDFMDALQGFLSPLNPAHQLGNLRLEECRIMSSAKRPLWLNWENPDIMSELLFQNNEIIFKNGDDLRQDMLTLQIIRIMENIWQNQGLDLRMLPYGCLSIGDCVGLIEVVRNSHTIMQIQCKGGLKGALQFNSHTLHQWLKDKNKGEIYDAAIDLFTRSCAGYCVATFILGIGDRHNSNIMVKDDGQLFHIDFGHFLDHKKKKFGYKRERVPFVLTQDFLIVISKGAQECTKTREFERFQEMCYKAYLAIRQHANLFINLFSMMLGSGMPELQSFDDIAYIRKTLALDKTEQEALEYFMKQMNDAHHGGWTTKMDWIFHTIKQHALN
Method in brief: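 Radiometric membrane-capture lipid kinase assay. Enzyme premixed with PIP2:DOPS:DOPC vesicles and BSA. Inhibitor diluted in 10% DMSO/kinase buffer, preincubated 15 min, then cold ATP plus γ32P-ATP added and run 15 min. Final conditions: 50mM HEPES pH 7.5, 100mM NaCl, 0.03% CHAPS, 10mM MgCl2, 1mM EGTA, 2mM DTT, 3.3nM PI3Kα, 80µM PIP2, 500ng/µL BSA, 2% DMSO, 10µM ATP, 2uCi γ32P-ATP. Product spotted onto nitrocellulose, washed in 1M NaCl/1% phosphoric acid, phosphorimaged.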

[5] = Inhibition of N-terminal flag-tagged recombinant human full length PI4K3alpha expressed in baculovirus infected Sf21 insect cells preincubated for 15 mins followed by addition of cold ATP/gamma32P-ATP measured after 25 mins
Method in brief: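 Purchased PI4KIIIα at 1.2 nM; 15 min inhibitor preincubation, 25 min reaction in 20 mM Bis-Tris propane pH 7.5, 10 mM MgCl2, 0.075 mM Triton X-100, 0.5 mM EGTA, 1 mM DTT, 100 µM PI (PI:DOPS:DOPC), 500 ng/µL BSA, 2% DMSO, 10 µM ATP, 2 uCi γ32P-ATP. Radiolabel captured on nitrocellulose, phosphorimaged.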

| SMILES | IC50 [1] | inhibition [2] | IC50 [3] | IC50 (Hepatitis C virus) | IC50 [4] | IC50 [5] |
| --- | --- | --- | --- | --- | --- | --- |
| COc1ccc(-c2sc(NC(=O)C(C)(C)C)nc2C)cc1S(=O)(=O)Nc1ccc(O)cc1 | 20000 nM | < 20% | 1000 nM | 1300 nM | 10000 nM | 3000 nM |
| COc1ccc(-c2sc(NC(=O)C3CCCC3)nc2C)cc1S(=O)(=O)Nc1ccc(O)cc1 | 1050 nM | < 50% | 1000 nM | 630 nM | 2000 nM | 2600 nM |
